Assay outcomes from PubChem.
This is a sample that favours compounds with a hit; in the whole collection about 4.2% have one here.
hERG rescue: hERG (human) protection from proarrhythmic block; Q12809; CHO-hERG, FluxOR thallium flux, dofetilide IC70 present; activation (rescue from dofetilide block), less the hit threshold, % at 10 µM; actives 0.51% (n = 310,000); AID 1511;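 active means activation above the mean of controls blocked by dofetilide plus 5 SD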;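 further: thallium influx through hERG after potassium depolarization seen as dye fluorescence rise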
KCNQ1 act: potentiators or activators of human KCNQ1 potassium channel; AID 2648; CHO-K1 KCNQ1, thallium flux FluxOR fluorescence; hits give high values; actives 0.35% (n = 310,000); B-score at 10 µM;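 active means fluorescence ratio B-score, a plate-corrected score, at least three library SD, with initial intensity B-score within 5 SD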
Target sequence (P51787 whole entry, looked up): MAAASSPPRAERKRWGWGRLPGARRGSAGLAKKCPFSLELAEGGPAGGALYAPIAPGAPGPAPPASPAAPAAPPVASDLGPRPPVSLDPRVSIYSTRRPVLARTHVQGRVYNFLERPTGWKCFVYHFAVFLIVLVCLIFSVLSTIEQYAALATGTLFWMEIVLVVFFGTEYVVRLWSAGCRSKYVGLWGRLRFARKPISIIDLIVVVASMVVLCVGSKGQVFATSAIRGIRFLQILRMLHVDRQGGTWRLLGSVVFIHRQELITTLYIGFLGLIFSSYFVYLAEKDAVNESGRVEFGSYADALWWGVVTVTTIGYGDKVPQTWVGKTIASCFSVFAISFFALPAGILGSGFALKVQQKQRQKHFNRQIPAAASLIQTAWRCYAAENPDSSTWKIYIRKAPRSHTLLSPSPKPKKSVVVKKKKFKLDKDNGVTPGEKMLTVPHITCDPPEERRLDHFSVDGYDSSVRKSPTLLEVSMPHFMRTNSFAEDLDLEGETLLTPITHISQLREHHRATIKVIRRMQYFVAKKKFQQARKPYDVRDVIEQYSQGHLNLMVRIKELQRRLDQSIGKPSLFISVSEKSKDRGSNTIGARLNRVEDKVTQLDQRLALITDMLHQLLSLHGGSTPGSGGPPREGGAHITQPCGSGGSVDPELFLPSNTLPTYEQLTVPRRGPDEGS
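Test system: CHO-K1 cells stably expressing KCNQ1 / Medium: assay buffer / Also added: depolarizing K+/Tl+ stimulus, K2SO4 and Tl2SO4 each 12.5 mM in 5x stock / Incubation: 90 min dye loading and 20 min compound exposure, both at room temperature / Signal: thallium influx via FluxOR fluorescence, kinetic imaging / Evaluation: B score of baseline-normalized fluorescence ratio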
Cl transport mod: modulates chloride dependent transport by human KCC2. B-score of Tl+ flux slope (higher = more flux/activation; lower = inhibition) at 10 µM. Q9H2X9. actives 2.2% (n = 190,000). KCC2 cells, thallium flux FluoZin-2 fluorescence;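 active means thallium flux slope and its plate-corrected score both differing from the plate sample mean at a set confidence after two filtering rounds, in either direction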;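 further: slope of fluorescence scaled to starting intensity during 10 to 20 s after thallium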
KCNQ1 inh: blocks the human KCNQ1 potassium channel. B-score at 10 µM. CHO-K1 KCNQ1, FluxOR thallium flux fluorescence; hits give high values. actives 1.3% (n = 310,000). P51787;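 active means compounds whose thallium flux B-score, printed positive for inhibition, exceeds three library SD while starting fluorescence stays within three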;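 further: channel opened by potassium depolarization with thallium stimulus after 20 min compound exposure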
AI-2 QS mod: modulators of Vibrio harveyi AI-2 quorum sensing system; Vibrio harveyi JMH597 AI-2 luminescence/OD600 ratio, 9 h; hits give low values; strain lacks LuxN and CqsS sensors; 0 = neutral-control median; activity change, % at 7.5 µM; actives 0.4% (n = 300,000); in the data active means activity change below about -75%, passing the limit was not always enough;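 further: luminescence divided by OD600 gain over 9 h not by final OD600 alone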
Mot1-301 SUMO: SUMOylation pathway inhibition by Mot1-301 growth rescue; S. cerevisiae Mot1-301 growth rescue, ATP luminescence, 38.5C; percent above DMSO median, 100 means doubled; growth rescue, % at 18.8 µM; actives 1% (n = 320,000); AID 2716;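 active means every valid replicate shows activation above 250% relative to neutral control wells; inactive means the rest, any valid replicate at or below 250%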
Mot1 SUMO dose: SUMO pathway inhibitors in yeast Mot1-301 growth; 2,300 tested, under 10 active; S. cerevisiae Mot1-301 galactose growth, ATP luminescence, 24 h; -100 = growth of slx-deleted rescue strain; growth activity, percent, % at 42 µM; shares compounds with Mot1-301 SUMO;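 active means Signal drops as the depositor expects, and the fitted half-maximal dose is no more than ten times the top valid tested dose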;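 further: more negative values mean stronger growth rescue toward the control strain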
Of the large screens only hits and unclear results are named; the others gave an inactive call (follow-up assays come after a bar, where shown).

Nc1nc(Sc2c([N+](=O)[O-])cc(C(F)(F)F)cc2[N+](=O)[O-])n[nH]1	none
COc1cc(/C=C2\NC(=S)N(C)C2=O)ccc1OCc1cccc(F)c1	Mot1-301 SUMO 563 (no result: Cl transport mod) | Mot1 SUMO dose inactive
COc1ccc(OC)c(-c2cc(C(=O)Nc3c(C)nn(Cc4ccccc4Cl)c3C)no2)c1	Mot1-301 SUMO 570.9 (no result: Cl transport mod) | Mot1 SUMO dose inactive
O=C(NCc1ccccc1)C1=C[C@@H](c2coc3ccccc3c2=O)C[C@@H](OCCCCO)O1	none
O=C(NC(=O)c1cc([N+](=O)[O-])ccc1Cl)C1=C(N2CCCC2)COC1=O	none (no result: hERG rescue, KCNQ1 act, Cl transport mod, KCNQ1 inh, AI-2 QS mod)
CC1(C)CC(=O)c2cnc(NC(=O)CSc3nc4ccccc4o3)nc2C1	Mot1-301 SUMO 851.0 | Mot1 SUMO dose inactive
CC(C)COc1ccc(C(=O)Nc2ccc([N+](=O)[O-])cc2)cc1	Mot1-301 SUMO 690.6 | Mot1 SUMO dose inactive
N#Cc1ccc(C(=O)CSc2n[nH]c(=O)n2-c2cccnc2)cc1	none
CCOC(=O)c1ccc(CN(Cc2ccccc2)S(=O)(=O)c2cccc([N+](=O)[O-])c2)cc1	none
O=S1(=O)C=C(Sc2nnc(-c3ccccc3)o2)c2ccccc21	Mot1-301 SUMO 917 | Mot1 SUMO dose inactive
O=C(Nc1cccc(C(=O)O)c1)/C(=C\c1ccc(F)cc1)NC(=O)c1ccco1	none (no result: Cl transport mod)
Cc1nc(NC(=O)CCN2C(=O)C3CC=CCC3C2=O)sc1C (stereo not given)	none (no result: Cl transport mod)
CN(C(=O)c1cncc(Br)c1)C1C2CC3CC(C2)CC1C3 (stereo not given)	Mot1-301 SUMO 779.5 (no result: Cl transport mod) | Mot1 SUMO dose inactive
COc1ccc(/C=N/NC(N)=S)cc1OC(=O)c1cccc2ccccc12	none (no result: Cl transport mod)
Cc1cc2nc(CCl)cc(=O)n2[nH]1	Mot1-301 SUMO active | Mot1 SUMO dose inactive
CCn1c(SCC(=O)Nc2ccc(OCc3ccccc3)cc2)nnc1-c1ccco1	Mot1-301 SUMO 837 (no result: Cl transport mod) | Mot1 SUMO dose inactive
CCC(=O)Nc1ccc(Br)c(Cl)c1	Mot1-301 SUMO 702.5 | Mot1 SUMO dose inactive
COc1ccc(-n2c(SCC(=O)NCC3CCCO3)nc3c(c2=O)SCC3)cc1OC (stereo not given)	Mot1-301 SUMO 672 (no result: Cl transport mod) | Mot1 SUMO dose inactive
CN(C)c1cc[n+](CC(=O)Nc2ccc(Oc3ccccc3)cc2)cc1	none
COc1ccccc1CNC(=O)C(C)Sc1ccc(C)cc1 (stereo not given)	Mot1-301 SUMO 416 | Mot1 SUMO dose inactive
CCCOc1ccc(N2C(=O)CC(S/C(N)=N/N=C(\C)c3cccs3)C2=O)cc1 (stereo not given)	none
Cc1ccc(-c2cc(-c3ccccc3Cl)c(C#N)c(N)n2)o1	none
O=C(CC1C(=O)NCCN1Cc1cccc(C(F)(F)F)c1)NC1CCCCCC1 (stereo not given)	none (no result: Cl transport mod)
CCN1C(=NCc2cccc(Cl)c2)N[C@@H](c2cccc(F)c2)C(C(=O)OC)=C1C	Mot1-301 SUMO 772.6 (no result: Cl transport mod) | Mot1 SUMO dose inactive
O=C(NNC(=O)C12CC3CC(CC(C3)C1)C2)c1cnccn1	none
O=C(N/N=C/c1ccccn1)NC12CC3CC(CC(C3)C1)C2	Mot1-301 SUMO 612 | Mot1 SUMO dose inactive
COc1ccc(N2CCN(C(=O)C3CCCN(S(=O)(=O)c4ccc5c(c4)oc(=O)n5C)C3)CC2)cc1 (stereo not given)	Mot1-301 SUMO 449.7 (no result: Cl transport mod) | Mot1 SUMO dose inactive
N#Cc1c(NC(=O)c2ccc([N+](=O)[O-])o2)sc2c1CCC2	Mot1-301 SUMO 466.4 (no result: Cl transport mod) | Mot1 SUMO dose inactive
Oc1ccc(Br)cc1/C=N/n1c(COc2ccccc2)n[nH]c1=S	Mot1-301 SUMO 679.4 (no result: Cl transport mod) | Mot1 SUMO dose inactive
O=C(NCC1(N2CCCCC2)CCCCC1)c1cccc(S(=O)(=O)Nc2ccc(F)cc2)c1	none (no result: hERG rescue, KCNQ1 act, Cl transport mod, KCNQ1 inh, AI-2 QS mod)
CCOCCCNC(=O)C(c1ccc(OC)cc1)N(Cc1ccc2c(c1)OCO2)C(=O)CNC(C)=O (stereo not given)	Mot1-301 SUMO 442 | Mot1 SUMO dose inactive
CC/C(=N\Nc1ccc([N+](=O)[O-])cc1)c1ccccc1	Mot1-301 SUMO 415.3 | Mot1 SUMO dose inactive
CCS(=O)(=O)N1CCCC(C(=O)NCc2cccnc2)C1 (stereo not given)	Mot1-301 SUMO 361.6 (no result: Cl transport mod) | Mot1 SUMO dose inactive
Cc1[nH]c(=S)c(C#N)c(C)c1Cc1ccccc1	none (no result: Cl transport mod)
N/C(=N\OC(=O)c1cnn(-c2ccccc2)c1C(F)(F)F)c1ccc(C(F)(F)F)cc1	none
CC(OC(=O)/C=C/c1ccccc1)C(=O)Nc1cccc(C#N)c1 (stereo not given)	none (no result: Cl transport mod)
O=C(CSc1nccc(=O)[nH]1)c1cc2ccccc2o1	Mot1-301 SUMO 585.6 | Mot1 SUMO dose inactive
COc1ccc(NC(=O)CSCC(=O)Nc2cc(Cl)ccc2N2CCOCC2)cc1	none (no result: Cl transport mod)
Cc1cccc(C)c1NC(=O)C1(N(Cc2ccco2)C(=O)CC2NC(=O)NC2=O)CCCCC1 (stereo not given)	Mot1-301 SUMO 413 | Mot1 SUMO dose inactive
CCN1C(=NCCCCO)N[C@@H](c2cccc(C(F)(F)F)c2)C(C(=O)OC)=C1C	Mot1-301 SUMO 657.6 (no result: Cl transport mod) | Mot1 SUMO dose inactive
C/C(=N\NC(=O)c1cccc(N/N=C(\C)c2ccc([N+](=O)[O-])cc2)c1)c1ccc([N+](=O)[O-])cc1	Mot1-301 SUMO 540.4 | Mot1 SUMO dose inactive
COc1ccc(C2CC3(CC(C)(C)NC(=S)N3)Oc3cc(O)cc(C)c32)cc1 (stereo not given)	Mot1-301 SUMO 978.5 | Mot1 SUMO dose inactive
O=C(c1ccc(=O)[nH]n1)N1CCN(S(=O)(=O)c2ccc(C(F)(F)F)cc2)CC1	none (no result: hERG rescue, KCNQ1 act, Cl transport mod, KCNQ1 inh, AI-2 QS mod)
CSc1ccccc1NC(=S)N/N=C/c1cccn1Cc1cccc(C)c1	none (no result: Cl transport mod)
COc1cc(CC(=O)OCC(=O)Nc2ccc(S(=O)(=O)N3CCCC3)cc2)cc(OC)c1OC	none (no result: Cl transport mod)
CC(=O)Nc1sc(N/N=C/c2ccc(C)cc2)nc1-c1ccc(C)cc1	none
CCOC(=O)c1ccc(NC(=O)CC2Sc3ncnn3C2=O)cc1 (stereo not given)	Mot1-301 SUMO 674 | Mot1 SUMO dose inactive
CCCCOC(=O)Nc1sc2c(c1C(=O)OC)CCC2	none
CCOC(=O)N1CCN(C(=O)Cc2c(C(=O)O)n(C)c3ccccc23)CC1	none
Cc1cccn2c(=O)c3cc(C(=O)NC4CCCC4)c(=N)n(Cc4ccc(F)cc4)c3nc12	none (no result: Cl transport mod)
COc1ccc(CNC(=O)c2cc(=O)c3cc(C)cc(C)c3o2)cc1	Mot1-301 SUMO active (no result: Cl transport mod) | Mot1 SUMO dose inactive
COC(=O)C[C@H]1c2cc(C(F)(F)F)ccc2S(=O)(=O)N1Cc1ccccc1OC	none (no result: Cl transport mod)
O=C(O)CC(NC(=O)c1ccc2c(c1)OCO2)c1cccc([N+](=O)[O-])c1 (stereo not given)	Mot1-301 SUMO active | Mot1 SUMO dose inactive
